Test results from ChEMBL document CHEMBL1122185, “Tricyclics with analgesic and antidepressant activity. 2. [[(Alkylamino)ethyl]thio]dibenzo[b,f]thiepins and 10,11-dihydro derivatives” (1982).
Values joined by “and” are separate entries in the source; they are usually repeats but may differ in a detail not shown here. Identical values can stand only once.

Key:
Assay type in all cases: functional
Mus musculus [1] = assay: Antidepressant activity was determined to prevent tetrabenazine-induced ptosis(TBZ) after oral administration in mice
Outline: (§1)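 Mouse model measuring prevention of tetrabenazine-induced ptosis, with dosing orally or intraperitoneally. The vehicle was distilled water with a few drops of Tween 80. ED50 values were calculated by linear-regression analysis, with 95% confidence limits in parentheses.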

Rattus norvegicus [2] = assay: Antidepressant activity was determined for potentiation of head twitching induced by 5-hydroxytryptophan-(5-HTP) after intraperitoneal administration in pargyline-pretreated rats,; conditions: ip
Outline: (§2)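 In pargyline-pretreated rats, potentiation of 5-hydroxytryptophan-induced head twitching (stereotypy) was measured after intraperitoneal dosing. The vehicle was distilled water plus a few drops of Tween 80. ED50 was derived by linear regression with 95% confidence limits.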

Mus musculus [3] = assay: Analgesic activity was determined for inhibition of phenyl-p-quinone-induced writhing (PQW) after subcutaneous administration in mice; conditions: for ED50: sc
Outline: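 Mice were given phenyl-p-quinone to induce writhing, and inhibition of writhing was scored after subcutaneous dosing. The vehicle was distilled water with a few drops of Tween 80. ED50 was obtained by linear regression with 95% confidence limits.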

Mus musculus [4] = assay: Analgesic activity was determined for delay in response to noxious heat stimuli after subcutaneous administration in mice, in tail flick assay; conditions: for ED50: sc
Outline: (§3)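 D'Amour-Smith tail-flick method in mice: delay in response to a noxious heat stimulus. Compounds were given in a vehicle of distilled water with a few drops of Tween 80. ED50 was calculated by linear-regression analysis with 95% confidence limits.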

Rattus norvegicus [5] = assay: Antidepressant activity was determined for potentiation of head twitching induced by 5-hydroxytryptophan-(5-HTP) after intraperitoneal administration in pargyline-pretreated rats; conditions: ip; outline: as §2
Mus musculus [6] = assay: Antidepressant activity was determined to prevent tetrabenazine-induced ptosis(TBZ) after intraperitoneal administration in mice; conditions: ip; outline: as §1
Mus musculus [7] = assay: Analgesic activity was determined for delay in response to noxious heat stimuli after intraperitoneal administration in mice, in tail flick assay; outline: as §3
Mus musculus [8] = assay: Antidepressant activity was determined to prevent tetrabenazine-induced ptosis(TBZ) after oral administration in mice.(value in parentheses indicates 95% confidence limits).; outline: as §1
[9] = Mus musculus, po, read-out: ED50

`CN(C)CCSC1Cc2ccccc2Sc2ccc(F)cc21` (stereo unspecified) was tested, and the ED50 (Mus musculus [1]) was 0.91 mg/kg, the ED50 (Mus musculus [1]; [9]) was 1.2 mg/kg and the ED50 (Rattus norvegicus [2]) was > 10 mg/kg. For the same molecule, the ED50 (Mus musculus [3]) was 9 mg/kg and the ED50 (Mus musculus [4]) was > 25 mg/kg.

`CN(C)CCSC1=Cc2ccccc2Sc2ccccc21` was tested, and the ED50 (Mus musculus [1]; [9]) was > 20 mg/kg, the ED50 (Rattus norvegicus [5]) was > 10 mg/kg and the Inhibition (Mus musculus [3]) was 64%. For the same molecule, the ED50 (Mus musculus [4]) was > 25 mg/kg.

With `CNCCSC1=Cc2ccccc2Sc2ccc(O)cc21` the ED50 (Mus musculus [1]; [9]) was 2 mg/kg, the ED50 (Rattus norvegicus [5]) was > 10 mg/kg and the ED50 (Mus musculus [3]) was > 10 mg/kg. For the same molecule, the ED50 (Mus musculus [4]) was > 25 mg/kg.

Molecule `CNCCSC1Cc2ccccc2Sc2ccc(F)cc21` (stereo unspecified) has an ED50 (Mus musculus [1]; [9]) of 1.5 mg/kg, an ED50 (Mus musculus [6]) of 0.28 mg/kg and an ED50 (Rattus norvegicus [5]) of 8.1 mg/kg. It also gave an Inhibition (Mus musculus [7]) of 60% and an ED50 (Mus musculus [3]) of 2.9 mg/kg.

In the case of `CN(C)CCSC1=Cc2ccccc2Sc2ccc(Cl)cc21`, the ED50 (Mus musculus [1]; [9]) is reported as 3.7 mg/kg, the ED50 (Rattus norvegicus [5]) is reported as > 10 mg/kg and the ED50 (Mus musculus [3]) is reported as 14.6 mg/kg. The ED50 (Mus musculus [4]) was > 25 mg/kg.

`CNCCSC1=Cc2ccccc2Sc2ccc(F)cc21` was tested, and the ED50 (Mus musculus [1]; [9]) was 5.2 mg/kg, the ED50 (Rattus norvegicus [5]) was > 10 mg/kg and the ED50 (Mus musculus [3]) was 8.9 mg/kg. The Inhibition (Mus musculus [4]) was 50%.

`CN(C)CCSC1Cc2ccccc2Sc2ccc(Cl)cc21` (stereo unspecified) was tested, and the ED50 (Rattus norvegicus [5]) was > 10 mg/kg, the ED50 (Mus musculus [3]) was > 10 mg/kg and the ED50 (Mus musculus [4]) was > 25 mg/kg.

In the case of `CN(C)CCCN1c2ccccc2CCc2ccccc21` [IMIPRAMINE], the ED50 (Mus musculus [1]) is reported as 2.8 mg/kg and 1.3 mg/kg, the ED50 (Rattus norvegicus [5]) is reported as > 10 mg/kg and the ED50 (Mus musculus [3]) is reported as 10.7 mg/kg. The ED50 (Mus musculus [4]) was > 25 mg/kg.

In the case of `CN(C)CCSC1Cc2ccccc2Sc2ccccc21` (stereo unspecified), the Inhibition (Mus musculus [1]) is reported as 60%, the ED50 (Rattus norvegicus [5]) is reported as > 10 mg/kg and the ED50 (Mus musculus [3]) is reported as 3.3 mg/kg. The Inhibition (Mus musculus [4]) was 60%.

With `CNCCSC1=Cc2ccccc2Sc2ccc(Cl)cc21` the ED50 (Rattus norvegicus [5]) was > 10 mg/kg, the ED50 (Mus musculus [3]) was 12.5 mg/kg and the ED50 (Mus musculus [4]) was > 25 mg/kg.

With `CNCCSC1Cc2ccccc2Sc2ccccc21` (stereo unspecified) the ED50 (Mus musculus [1]; [9]) was 8 mg/kg, the ED50 (Rattus norvegicus [5]) was > 10 mg/kg and the ED50 (Mus musculus [3]) was 4.2 mg/kg. For the same molecule, the Inhibition (Mus musculus [4]) was 60%.

Work on `CC(C)=CCN1CC[C@]2(C)c3cc(O)ccc3C[C@H]1[C@H]2C` [(+)-PENTAZOCINE] yielded an ED50 (Mus musculus [3]) of 2.4 mg/kg and an ED50 (Mus musculus [4]) of 14.6 mg/kg.

`CN(C)CCSC1=Cc2ccccc2Sc2ccc(F)cc21` was tested, and the ED50 (Rattus norvegicus [5]) was > 10 mg/kg, the ED50 (Mus musculus [8]) was 3.6 mg/kg and the ED50 (Mus musculus [3]) was > 10 mg/kg. The ED50 (Mus musculus [4]) was > 25 mg/kg.

`CNCCSC1=Cc2ccccc2Sc2ccccc21` was tested, and the ED50 (Rattus norvegicus [5]) was > 10 mg/kg, the ED50 (Mus musculus [8]) was 23.9 mg/kg and the ED50 (Mus musculus [4]) was > 25 mg/kg.

Work on `CNCCSC1Cc2ccccc2Sc2ccc(Cl)cc21` (stereo unspecified) yielded an ED50 (Rattus norvegicus [5]) of 50 mg/kg, an ED50 (Mus musculus [7]; ip) of 63.6 mg/kg and an ED50 (Mus musculus [3]) of 4.4 mg/kg.
